Laboratory results published in ChEMBL document CHEMBL4321808, “Heteroaryl Phosphonates as Noncovalent Inhibitors of Both Serine- and Metallocarbapenemases” (J Med Chem, 2019).
≈ marks a conversion by molar mass, not a printed value. Each block holds one compound with its values, some of them ahead of it.

Legend:
[1] = system: Enterobacter cloacae; assay: Antimicrobial activity against Enterobacter cloacae 5981 expressing NDM1 assessed as inhibition of microbial growth incubated for 18 to 20 hrs by CLSI based method; assay type: functional
Outline: (§1)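 CLSI broth microdilution in MHBII. Compound tested alone in serial two-fold dilutions, 128–0.12 µg/mL. Inoculum was set to 0.5 McFarland and diluted to about 5×10^5 CFU per well. Plates incubated at 35 °C for 18–20 h. MIC read as the lowest concentration with no visible growth; an un-inoculated plate served as solubility control.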

[2] = system: Escherichia coli; assay: Antimicrobial activity against Escherichia coli 5980 expressing NDM1 assessed as inhibition of microbial growth incubated for 18 to 20 hrs by CLSI based method; assay type: organism-based; outline: as §1
[3] = Inhibition of N-terminal 6x-His-tagged Klebsiella pneumoniae KPC2 (25 to 293 residues) assessed as reduction in nitrocefin hydrolysis by spectrophotometry
Outline: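 Purified recombinant KPC-2 at 1 nM in 100 mM Tris-HCl pH 7.0 with 0.01% Triton X-100, 37 °C, reaction started by enzyme. IC50 from sigmoidal fit; Ki by Cheng-Prusoff using the nitrocefin Km. Run in duplicate, or once or in triplicate for some compounds.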

[4] = system: Klebsiella pneumoniae; assay: Antimicrobial activity against Klebsiella pneumoniae 5979 expressing NDM1 assessed as inhibition of microbial growth incubated for 18 to 20 hrs by CLSI based method; assay type: organism-based; outline: as §1
[5] = system: Klebsiella pneumoniae; assay: Antimicrobial activity against Klebsiella pneumoniae 4683 expressing KPC2 assessed as inhibition of microbial growth incubated for 18 to 20 hrs by CLSI based method; assay type: organism-based; outline: as §1
[6] = system: Pseudomonas aeruginosa; assay: Antimicrobial activity against Pseudomonas aeruginosa 4698 expressing VIM2 assessed as inhibition of microbial growth incubated for 18 to 20 hrs by CLSI based method; assay type: organism-based; outline: as §1
[7] = system: Escherichia coli; assay: Inhibition of NDM-1 in Escherichia coli 5980 assessed as potentiation of imipenem-induced antimicrobial activity by measuring imipenem MIC incubated for 18 to 20 hrs by CLSI based method (reference value: 8 ug/ml)
Outline: (§2)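 CLSI broth microdilution in MHBII. […] Inoculum about 5×10^5 CFU per well, incubated at 35 °C for 18–20 h. Imipenem MIC read as absence of visible growth.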

[8] = system: Enterobacter cloacae; assay: Inhibition of NDM-1 in Enterobacter cloacae 5981 assessed as potentiation of imipenem-induced antimicrobial activity by measuring imipenem MIC incubated for 18 to 20 hrs by CLSI based method (reference value: 2 ug/ml); outline: as §2
[9] = biological target: Metallo-beta-lactamase type 2 (Klebsiella pneumoniae) (UniProt C7C422); assay: Inhibition of NDM-1 in Klebsiella pneumoniae 5979 assessed as potentiation of imipenem-induced antimicrobial activity by measuring imipenem MIC incubated for 18 to 20 hrs by CLSI based method (reference value: <[…] ug/ml)
[10] = Inhibition of N-terminal 6x-His-tagged VIM-2 (unknown origin) expressed in Escherichia coli Rosetta 2 (DE3) assessed as reduction in nitrocefin hydrolysis by spectrophotometry; design: species or system Bacteria
Outline: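 Metallo-enzyme assay in 50 mM HEPES pH 7.2 with 50 µM zinc sulfate, 0.01% Triton X-100 and 20 µg/mL BSA, 37 °C. NDM-1 was construct 1 with the His/SUMO tag cleaved, at 2 nM; VIM-2 had its His tag TEV-cleaved, at 0.5 nM. Nitrocefin hydrolysis read at 486 nm; IC50 from sigmoidal fit, Ki by Cheng-Prusoff; mostly duplicate.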

[11] = system: Klebsiella pneumoniae; settings: 4683
[12] = Kinetic solubility in pH 7.4 PBS; assay type: physicochemical; settings: buffer
[13] = Inhibition of N-terminal 6x-His/Sumo-tagged NDM-1 (29 to 270 residues) (unknown origin) expressed in Escherichia coli BL21 (DE3) assessed as reduction in nitrocefin hydrolysis by spectrophotometry; design: species or system Bacteria
Outline: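 Metallo-enzyme assay in 50 mM HEPES pH 7.2 with 50 µM zinc sulfate, 0.01% Triton X-100 and 20 µg/mL BSA, 37 °C. NDM-1 was construct 1 with the His/SUMO tag cleaved, at 2 nM; VIM-2 had its His tag TEV-cleaved, at 0.5 nM.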

[14] = biological target: Beta-lactamase VIM-2 (Pseudomonas aeruginosa) (UniProt Q9K2N0); settings: 4698
[15] = Permeability in MDCK-MDR1 cells assessed as drug recovery; assay type: ADME, cell-based, Canis lupus familiaris; settings: dog

Sequence of Metallo-beta-lactamase type 2 (Klebsiella pneumoniae) (C7C422 whole entry): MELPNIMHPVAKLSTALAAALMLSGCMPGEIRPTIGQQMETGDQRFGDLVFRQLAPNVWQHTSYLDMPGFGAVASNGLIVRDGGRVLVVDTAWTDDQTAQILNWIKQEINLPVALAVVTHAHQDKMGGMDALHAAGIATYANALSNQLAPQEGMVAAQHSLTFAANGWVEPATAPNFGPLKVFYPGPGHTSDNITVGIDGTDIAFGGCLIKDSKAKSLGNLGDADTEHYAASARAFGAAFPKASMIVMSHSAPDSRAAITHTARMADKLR

MIC [1]: > 128 µg/mL | MIC [2]: > 128 µg/mL | Ki [3]: 2.2 µM | MIC [4]: > 128 µg/mL | MIC [5]: > 128 µg/mL | MIC [6]: > 128 µg/mL | MIC [7]: 2 µg/mL | MIC [8]: 2 µg/mL | MIC [9]: 64 µg/mL | MIC [11]: 1 µg/mL (≈ 3.74 µM) | Kinetic_solubility [12]: 193 µM | MIC [14]: > 64 µg/mL
Compound: Cc1cc(C)c2c(CP(=O)(O)O)cc(=O)[nH]c2c1
Ki [10]: 3.4 µM | Ki ([13]; read-out: Ki): 56.2 µM

Compound: C[C@H]1O[C@@H](O[C@H]2[C@@H](O)C[C@H](O[C@H]3[C@@H](O)C[C@H](O[C@H]4CC[C@@]5(C)[C@H](CC[C@@H]6[C@@H]5C[C@@H](O)[C@]5(C)[C@@H](C7=CC(=O)OC7)CC[C@]65O)C4)O[C@@H]3C)O[C@@H]2C)C[C@H](O)[C@@H]1O [DIGOXIN]
Drug recovery [15]: 105%

Drug recovery [15]: 97%
Compound: CC(C)NCC(O)COc1cccc2ccccc12 (stereo unspecified) [PROPRANOLOL]

Ki [3]: 326 µM
Compound: O=P(O)(O)Cc1ccnc2ccccc12
Ki [10]: 30.3 µM | Ki [13]: Not Active

Compound: Cc1cc(C)c2c(CP(=O)(O)O)cc(=O)oc2c1
Ki [10]: 0.82 µM | Ki ([13]; read-out: Ki): 33.8 µM

Compound: O=c1cc(CP(=O)(O)O)c2c(F)cc(F)cc2o1
Ki [10]: 3.3 µM | Ki [13]: Not Active

Compound: O=P(O)(O)Cc1cccc2cccnc12
Ki [10]: 22.3 µM

Compound: COc1ccc2c(CP(=O)(O)O)cc(=O)oc2c1
Ki [10]: 2.1 µM | Ki ([13]; read-out: Ki): 124 µM
